Measured values: publication PMC6392825 (ChemistryOpen, 2019)
Converted amounts (≈) assume the structure as drawn.

How the values were obtained:
EA.hy926 [1] = assay: Cell growth inhibition, protein content; type: cell-based; details: Homo sapiens, EA.hy 926, 72 h, read-out: IC50 SRB
Summary of the method: (§1)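 Cell lines from ATCC, grown in DMEM+glutamax with 1% NEAA, 1% P/S and 10% FBS at 37 °C, 10% CO2. Seeded at 20000 cells/well for 24 h, then exposed to test compound (25 mM DMSO stock) for three days. Fixed with cold TCA for 1 h at 4 °C, stained 30 min with 0.4% SRB in 1% acetic acid, dissolved in 10 mM Tris, A490. Triplicate; IC50 given as mean ± SD combined with MTT data (n ≥ 3).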

HT‐29 [2] = assay: Intracellular ROS assay; type: cell-based; details: for activity at 1 µM / activity at 10 µM: Homo sapiens, HT-29, read-out: Intracellular ROS, percentage compared to the untreated control cells (ROS/SRB); for change of intracellular ROS in words: HT‐29, vs untreated control, 10 and 1 μM
Summary of the method: (§2)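 Cells seeded at 20000/well and grown 24 h at 37 °C, 10% CO2, then treated with test compound at 10 and 1 μM in serum-free medium. NAC and doxorubicin served as controls. After a PBS wash, cells were loaded with 20 μM DCFH-DA for 30 min, washed, and held 1 h in phenol red-free DMEM. Fluorescence read at ex 485/em 535 nm and normalized to SRB in the same well. Reported as % of untreated control, n ≥ 3, two-tailed t-test with unequal variances.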

Caco‐2 [3] = assay: Intracellular ROS assay; type: cell-based; details: for activity at 1 µM / activity at 10 µM: Homo sapiens, Caco-2, read-out: Intracellular ROS, percentage compared to the untreated control cells (ROS/SRB); for change of intracellular ROS in words: Caco‐2, vs untreated control, 10 and 1 μM
Summary of the method: as §2

HepG2 [4] = assay: Cytotoxicity, mitochondrial activity; type: cell-based; details: Homo sapiens, HepG2, 72 h, read-out: IC50 MTT
Summary of the method: (§3)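 Seeded at 20000 cells/well in DMEM and grown 24 h at 37 °C, 10% CO2. Medium was then replaced with serum-free medium holding test compound (25 mM DMSO stock) at various concentrations for 72 h, in triplicate; doxorubicin was the positive control. MTT (5 mg/mL stock in PBS) added for 2 h, formazan dissolved in DMSO, A570. IC50 derived from % surviving cells, reported as mean ± SD combined with SRB data.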

Caco‐2 [5] = assay: Cell growth inhibition, protein content; type: cell-based; details: Homo sapiens, Caco-2, 72 h, read-out: IC50 SRB
Summary of the method: as §1

HepG2 [6] = assay: Intracellular ROS assay; type: cell-based; details: for activity at 1 µM / activity at 10 µM: Homo sapiens, HepG2, read-out: Intracellular ROS, percentage compared to the untreated control cells (ROS/SRB)
Summary of the method: as §2

EA.hy926 [7] = assay: Cytotoxicity, mitochondrial activity; type: cell-based; details: Homo sapiens, EA.hy 926, 72 h, read-out: IC50 MTT
Summary of the method: as §3

Caco‐2 [8] = assay: Cytotoxicity, mitochondrial activity; type: cell-based; details: Homo sapiens, Caco-2, 72 h, read-out: IC50 MTT
Summary of the method: as §3

HT‐29 [9] = assay: Cytotoxicity, mitochondrial activity; type: cell-based; details: Homo sapiens, HT-29, 72 h, read-out: IC50 MTT
Summary of the method: as §3

[10] = Water solubility, shake flask method, 0.1 M phosphate buffer pH 6.8; type: physicochemical; details: 37 °C, pH 6.8, aqueous buffer, thermodynamic from solid
EA.hy926 [11] = assay: Intracellular ROS assay; type: cell-based; details: for activity at 1 µM / activity at 10 µM: Homo sapiens, EA.hy 926, read-out: Intracellular ROS, percentage compared to the untreated control cells (ROS/SRB)
Summary of the method: as §2

HT‐29 [12] = assay: Cell growth inhibition, protein content; type: cell-based; details: Homo sapiens, HT-29, 72 h, read-out: IC50 SRB
Summary of the method: as §1

HepG2 [13] = assay: Cell growth inhibition, protein content; type: cell-based; details: Homo sapiens, HepG2, 72 h, read-out: IC50 SRB
Summary of the method: as §1

[14] = Chemical antioxidant capacity, FRAP assay
CHO‐K1 = assay: Intracellular ROS assay; type: cell-based, Chinese hamster; details: CHO‐K1, vs untreated control, 10 and 1 μM
Summary of the method: as §2

| SMILES | IC50 (Caco‐2 [5]) | solubility at 90 min [10] | solubility at 24 h [10] | IC50 (HepG2 [13]) | IC50 (EA.hy926 [1]) | activity at 1 µM (HT‐29 [2]) | activity at 10 µM (HT‐29 [2]) | activity at 1 µM (Caco‐2 [3]) | activity at 10 µM (Caco‐2 [3]) | IC50 (HepG2 [4]) | activity at 1 µM (HepG2 [6]) | activity at 10 µM (HepG2 [6]) | IC50 (EA.hy926 [7]) | IC50 (Caco‐2 [8]) | IC50 (HT‐29 [9]) | activity at 1 µM (EA.hy926 [11]) | activity at 10 µM (EA.hy926 [11]) | IC50 (HT‐29 [12]) | FRAP (Trolox equivalent per μM) [14] | FRAP (curcumin equivalent per μM) [14] | other results |
| --- | --- | --- | --- | --- | --- | --- | --- | --- | --- | --- | --- | --- | --- | --- | --- | --- | --- | --- | --- | --- | --- |
| O=C(/C=C(O)/C=C/c1ccncc1)/C=C/c1c[nH]c2ccccc12 [3 i, (1E,4Z,6E)‐5‐Hydroxy‐1‐(1H‐indol‐3‐yl)‐7‐(pyridin‐4‐yl)hepta‐1,4,6‐trien‐3‐one] | 29.8 ± 2.3 µM | 7.8 ± 0.1 µM (≈ 2.47 µg/mL) | 7.7 ± 0.6 µM (≈ 2.44 µg/mL) | > 75 µM | > 75 µM | 73.3 ± 7.8% | 73.6 ± 5.3% | 101 ± 5.1% | 89.7 ± 8.9% | 48.5 ± 1.7 µM | 125 ± 12% | 147 ± 12.8% | 34.9 ± 1.3 µM | 47.1 ± 1.6 µM | 42 ± 1 µM | 106 ± 10.5% | 119 ± 2.9% | 64.2 ± 2.76 µM | 0.19 Trolox equivalent per μM | 0.18 curcumin equivalent per μM |  |
| COc1cc(/C=C/C(=O)/C=C(O)/C=C/c2ccccn2)ccc1O [3 b, (1E,4Z,6E)‐5‐Hydroxy‐1‐(4‐hydroxy‐3‐methoxyphenyl)‐7‐(pyridin‐2‐yl)hepta‐1,4,6‐triene‐3‐one] | 25.8 ± 1.1 µM | 9.9 ± 0.4 µM (≈ 3.2 µg/mL) | 11.6 ± 0.6 µM (≈ 3.75 µg/mL) | 20.6 ± 1.4 µM | 3.1 µM | 80.8 ± 2.5% | 93.6 ± 3.1% | 92.7 ± 5.4% | 99.7 ± 6.2% | 24.6 ± 4.8 µM | 108 ± 6.7% | 91.9 ± 9.2% | 1.1 ± 0.1 µM | 22.3 ± 0.9 µM | 34.3 ± 2.7 µM | 100 ± 7% | 127 ± 4.9% | 34.8 ± 1.2 µM | 0.41 Trolox equivalent per μM | 0.40 curcumin equivalent per μM |  |
| COc1cc(/C=C/C(=O)CC(=O)/C=C/c2ccc(O)c(OC)c2)ccc1O [Cur, curcumin, reference compound] | 39.1 ± 0.1 µM | 2.7 ± 0.1 µM (≈ 0.995 µg/mL) |  | 22.1 ± 2.6 µM | 58.4 ± 4.2 µM | 106 ± 8.4% | 86.5 ± 4.5% | 131 ± 3.6% | 115 ± 7.2% | 25.3 ± 0.9 µM | 90.8 ± 12% | 101 ± 8.8% | 46.8 ± 0.7 µM | 47.6 ± 1.5 µM | 43.4 ± 4.6 µM | 100 ± 7.7% | 97.6 ± 5.7% | 52.3 ± 3.8 µM | 1.00 Trolox equivalent per μM |  |  |
| O=C(/C=C(O)/C=C/c1cccs1)/C=C/c1c[nH]c2ccccc12 [3 m, (1E,4Z,6E)‐5‐Hydroxy‐1‐(1H‐indol‐3‐yl)‐7‐(thiophen‐2‐yl)hepta‐1,4,6‐trien‐3‐one] | 5.7 ± 0.2 µM | 1.27 µM (≈ 0.408 µg/mL) | 1.25 µM (≈ 0.402 µg/mL) | 10.8 ± 1.6 µM | 8.6 ± 0.5 µM | 247 ± 15.5% | 337 ± 22% | 238 ± 5.5% | 295 ± 11.1% | 4.7 ± 0.2 µM | 318 ± 13.2% | 424 ± 28.4% | 4.4 ± 0.4 µM | 0.5 ± 0.3 µM | 6.9 µM | 344 ± 7.1% | 322 ± 9.6% | 4.8 ± 0.3 µM | 0.10 Trolox equivalent per μM | 0.09 curcumin equivalent per μM |  |

More lines, in order of falling IC50 (Caco‐2 [5]), values ahead:

| IC50 (Caco‐2 [5]) | solubility at 90 min [10] | solubility at 24 h [10] | IC50 (HepG2 [13]) | SMILES | IC50 (EA.hy926 [1]) | activity at 1 µM (HT‐29 [2]) | activity at 10 µM (HT‐29 [2]) | activity at 1 µM (Caco‐2 [3]) | activity at 10 µM (Caco‐2 [3]) | IC50 (HepG2 [4]) | activity at 1 µM (HepG2 [6]) | activity at 10 µM (HepG2 [6]) | IC50 (EA.hy926 [7]) | IC50 (Caco‐2 [8]) | IC50 (HT‐29 [9]) | activity at 1 µM (EA.hy926 [11]) | activity at 10 µM (EA.hy926 [11]) | IC50 (HT‐29 [12]) | FRAP (Trolox equivalent per μM) [14] | FRAP (curcumin equivalent per μM) [14] | other results |
| --- | --- | --- | --- | --- | --- | --- | --- | --- | --- | --- | --- | --- | --- | --- | --- | --- | --- | --- | --- | --- | --- |
| 40.8 ± 1.6 µM | 3.6 ± 1.1 µM (≈ 1.34 µg/mL) | 4.4 ± 1.3 µM (≈ 1.64 µg/mL) | 55.4 ± 0.3 µM | COc1cc(/C=C/C(=O)/C=C(O)/C=C/c2ccnc3ccccc23)ccc1O [3 d, (1E,4Z,6E)‐5‐Hydroxy‐1‐(4‐hydroxy‐3‐methoxyphenyl)‐7‐(quinolin‐4‐yl)hepta‐1,4,6‐triene‐3‐one] | 60.2 ± 10.4 µM | 71.3 ± 4.9% | 96.9 ± 8% | 94.2 ± 5% | 108 ± 4.4% | 44.8 ± 5.5 µM | 90.7 ± 7.4% | 99.6 ± 11.7% | 42.3 ± 1.2 µM | 46.3 ± 3.7 µM | 47 ± 1 µM | 95.6 ± 7% | 132 ± 6.5% | 47.2 ± 2.2 µM | 0.20 Trolox equivalent per μM | 0.20 curcumin equivalent per μM |  |
| 37.9 ± 1.8 µM | 7.6 ± 0.9 µM (≈ 2.75 µg/mL) | 13.2 ± 0.3 µM (≈ 4.77 µg/mL) | 13.5 ± 1.1 µM | COc1cc(/C=C/C(=O)/C=C(O)/C=C/c2c[nH]c3ccccc23)ccc1O [3 g, (1E,4Z,6E)‐5‐Hydroxy‐1‐(4‐hydroxy‐3‐methoxyphenyl)‐7‐(1H‐indol‐3‐yl)hepta‐1,4,6‐trien‐3‐one] | 45.1 ± 2.6 µM | 85.7 ± 1.3% | 90.4 ± 5.1% | 102 ± 11.3% | 111 ± 3.1% | 19.5 ± 0.6 µM | 111 ± 14.5% | 104 ± 12% | 19 ± 0.4 µM | 5.8 ± 0.3 µM | 12.9 ± 0.9 µM | 129 ± 9.2% | 92.7 ± 6.1% | 40.5 ± 4.3 µM | 0.44 Trolox equivalent per μM | 0.42 curcumin equivalent per μM |  |
| 18.7 ± 1.2 µM | 8.8 ± 0.4 µM (≈ 2.81 µg/mL) | 7.7 ± 0.7 µM (≈ 2.46 µg/mL) | > 75 µM | COc1cc(/C=C/c2cc(/C=C/c3cccnc3)[nH]n2)ccc1O [4 a, 2‐Methoxy‐4‐{(E)‐2‐[5‐((E)‐2‐(pyridin‐3‐yl)vinyl)‐1H‐pyrazol‐3‐yl]vinyl}phenol] | 60.7 ± 0.7 µM | 61.3 ± 6.9% | 84.8 ± 3.8% | 79.1 ± 8.8% | 86.7 ± 2% | 11.2 ± 0.1 µM | 88.4 ± 6.3% | 83.1 ± 5.5% | 18.5 ± 1.3 µM | 53.7 ± 6.1 µM | > 75 µM |  | 97.3 ± 7.3% | 24 ± 1.6 µM | 0.57 Trolox equivalent per μM | 0.55 curcumin equivalent per μM | change of intracellular ROS in words (HT‐29 [2]): significantly decreased ROS signal; change of intracellular ROS in words (Caco‐2 [3]): significantly decreased ROS production; antioxidant activity in words, FRAP [14]: comparable to ascorbic acid |
| 9.2 ± 0.5 µM |  |  | 1.3 ± 0.3 µM | COc1cccc2c1C(=O)c1c(O)c3c(c(O)c1C2=O)C[C@@](O)(C(=O)CO)C[C@@H]3O[C@H]1C[C@H](N)[C@H](O)[C@H](C)O1 [Dox, doxorubicin, reference compound] | 3.4 ± 0.4 µM | 116 ± 1.7% | 126 ± 1.8% | 121 ± 9.4% | 112 ± 3.9% | 1.8 ± 0.1 µM | 100 ± 4.1% | 119 ± 4.2% | 4.1 ± 0.1 µM | 13 ± 0.5 µM | 4.8 ± 0.1 µM | 108 ± 6.2% | 125 ± 5.1% | 2.7 ± 0.1 µM |  |  | change of intracellular ROS in words (HT‐29 [2]): significant increase in ROS generation; change of intracellular ROS in words (Caco‐2 [3]): significant increase in ROS generation; change of intracellular ROS in words (CHO‐K1): significant increase in ROS generation; change of intracellular ROS in words (HepG2 [6]; HepG2, vs untreated control, 10 and 1 μM): significant increase in ROS generation; change of intracellular ROS in words (EA.hy926 [11]; EA.hy926, vs untreated control, 10 and 1 μM): significant increase in ROS generation |
